# BindingDB's records for doi:10.1016/j.bmc.2011.04.027 (University of Mansoura, 2011)
# Biological target: T1, Prostaglandin G/H synthase 1 (Ovis aries, UniProt P05979)
# T1 sequence (P05979 whole entry): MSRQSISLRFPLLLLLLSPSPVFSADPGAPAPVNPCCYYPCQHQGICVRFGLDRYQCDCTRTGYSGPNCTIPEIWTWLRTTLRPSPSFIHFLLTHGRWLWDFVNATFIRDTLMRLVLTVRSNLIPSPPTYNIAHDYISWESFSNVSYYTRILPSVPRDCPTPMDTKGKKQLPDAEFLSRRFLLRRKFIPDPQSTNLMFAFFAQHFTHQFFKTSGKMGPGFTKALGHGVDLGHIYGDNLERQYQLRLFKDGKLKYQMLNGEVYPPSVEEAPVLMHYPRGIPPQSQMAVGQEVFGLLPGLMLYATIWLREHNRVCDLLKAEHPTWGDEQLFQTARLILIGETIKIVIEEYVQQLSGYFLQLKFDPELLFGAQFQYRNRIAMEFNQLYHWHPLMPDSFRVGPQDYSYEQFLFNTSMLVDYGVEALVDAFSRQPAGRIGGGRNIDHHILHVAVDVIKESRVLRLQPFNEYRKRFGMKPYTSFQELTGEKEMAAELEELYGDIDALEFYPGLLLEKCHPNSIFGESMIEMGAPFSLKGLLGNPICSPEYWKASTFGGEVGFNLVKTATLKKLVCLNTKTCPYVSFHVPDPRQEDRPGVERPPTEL
# Experiment: Inhibition of ovine COX1 assessed as PGF2alpha production from PGH2 after 5 mins by enzyme immunoassay
# Outline: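 Ovine COX-1 in reaction buffer with 2 mM phenol and heme, preincubated with six test concentrations (1 mL final) for 5 min at 37 °C. Arachidonic acid was then added and the reaction stopped with 1 M HCl after 2 min. Prostanoids were reduced with stannous chloride and quantified by competitive acetylcholinesterase-tracer EIA (Ellman's reagent, 410 nm). IC50 came from concentration–inhibition curves, duplicate determinations.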
row,IC50 [µM],Structure (SMILES)
1,> 50,O=[N+]([O-])c1ccc(/N=N/c2c(-c3ccc(Cl)cc3)n[nH]c2C(F)(F)F)cc1 [3-(4-Chlorophenyl)-4-(2-(4-nitrophenyl)hydrazono)-5-trifuoromethyl)-4H-pyrazole]
2,> 50,FC(F)(F)c1[nH]nc(-c2ccc(Cl)cc2)c1N=Nc1ccccc1Cl [3-(4-Chlorophenyl)-4-(2-(2-chlorophenyl)hydrazono)-5-trifuoromethyl)-4H-pyrazole]
3,> 50,COc1ccc(N=Nc2c(-c3ccc(Cl)cc3)n[nH]c2C(F)(F)F)cc1 [3-(4-Chlorophenyl)-4-(2-(4-methoxyphenyl)hydrazono)-5-trifuoromethyl)-4H-pyrazole]
4,> 50,"FC(F)(F)c1cc(N=Nc2c(-c3ccc(Cl)cc3)n[nH]c2C(F)(F)F)cc(C(F)(F)F)c1 [3-(4-Chlorophenyl)-4-(2-(3,5-bis(trifluoromethyl)phenyl)hydrazono)-5-trifuoromethyl)-4H-pyrazole]"
